Assays:
[1] = molecular target: T1, Protein kinase C delta type (Homo sapiens, UniProt Q05655); experiment: Inhibition of [3H]PDBu binding to C1b domain of protein kinase C delta with phosphatidylserine
Summary of the method: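 δC1b domain as GST fusion, expressed in BL-21 (DE3) E. coli and spin-purified. Assay buffer 50 mM Tris-HCl pH 7.4 with 100 μg/ml phosphatidylserine, 4 mg/ml bovine IgG and 1 mM EGTA, plus [3H]PDBu and varied competitor. Incubated 10 min at 18 °C, then precipitated with PEG and pellet counted. Specific binding is total minus binding with 64 μM cold PDBu. Ki reported.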

[2] = molecular target: Protein kinase C alpha type (Homo sapiens, UniProt P17252); experiment: Inhibition of [3H]PDBu binding to recombinant protein kinase C alpha was determined at pH 7.4, 37 degree C for 5 min
Summary of the method: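 PKCα displacement of [3H]PDBu in 50 mM Tris-HCl, 100 μg/ml phosphatidylserine, 4 mg/ml bovine IgG and 0.1 mM CaCl2, with a range of competitor concentrations. After incubation, chilled 7 min and 35% PEG added, then 10 min on ice and spun at 4 °C. Pellet bound radioactivity counted. Nonspecific binding measured with 64 μM unlabeled PDBu. Expressed as Ki.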

[3] = molecular target: T1, Protein kinase C delta type; experiment: Inhibition of [3H]-PDBu binding to C1b domain of protein kinase C delta without phosphatidylserine
Summary of the method: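 GST-tagged δC1b expressed in BL-21 (DE3) E. coli and purified on glutathione spin columns, purity checked by SDS-PAGE. Competition with [3H]PDBu run in 50 mM Tris-HCl pH 7.4, 4 mg/ml bovine IgG, 1 mM EGTA, no phosphatidylserine, 10 min at 18 °C. Bound ligand separated by PEG precipitation on ice and counted by scintillation. Nonspecific binding taken with 64 μM unlabeled PDBu. Ki derived.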

T1 sequence (Q05655 whole entry, the tested form may be a part): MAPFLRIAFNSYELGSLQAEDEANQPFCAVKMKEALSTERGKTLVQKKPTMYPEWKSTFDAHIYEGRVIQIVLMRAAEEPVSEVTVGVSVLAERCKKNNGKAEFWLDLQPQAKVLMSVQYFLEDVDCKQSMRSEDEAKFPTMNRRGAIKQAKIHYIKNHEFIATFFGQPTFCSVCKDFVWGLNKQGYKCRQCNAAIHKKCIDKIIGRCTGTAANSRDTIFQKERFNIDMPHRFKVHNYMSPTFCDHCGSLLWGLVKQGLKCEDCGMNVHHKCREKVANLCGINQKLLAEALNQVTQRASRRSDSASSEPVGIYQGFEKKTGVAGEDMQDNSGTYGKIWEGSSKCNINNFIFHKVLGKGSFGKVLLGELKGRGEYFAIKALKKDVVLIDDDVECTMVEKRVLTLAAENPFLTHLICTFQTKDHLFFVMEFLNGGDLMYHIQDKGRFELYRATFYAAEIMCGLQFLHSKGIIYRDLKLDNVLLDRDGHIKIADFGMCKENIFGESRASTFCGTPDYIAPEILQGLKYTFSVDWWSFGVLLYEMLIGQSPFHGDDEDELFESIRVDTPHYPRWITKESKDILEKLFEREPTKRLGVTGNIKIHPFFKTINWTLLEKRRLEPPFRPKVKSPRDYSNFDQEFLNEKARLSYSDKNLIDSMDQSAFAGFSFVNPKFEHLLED

| Compound | Ki [1] [nM] | Ki [2] [nM] | Ki [3] [nM] |
| --- | --- | --- | --- |
| CC(C)CC(C/C=C1/CC(CO)(COCC(C)(C)C)OC1=O)CC(C)C (stereo unspecified) | 2140 | 5870 |  |
| CC(C)CC(C/C=C1\CC(CO)(COC(=S)C(C)(C)C)OC1=O)CC(C)C (stereo unspecified) | 20.6 | 113 | 606 |
| CC(C)CC(C/C=C1/COC(CO)(COC(=O)C(C)(C)C)C1)CC(C)C (stereo unspecified) | 219 | 622 | 6620 |
| CC(C)CC(C/C=C1\CC(CO)(COCC(C)(C)C)OC1=O)CC(C)C (stereo unspecified) | 1890 | 14300 | 101000 |
| CC(C)CC(C/C=C1\CC(CO)(COC(=O)C(C)(C)C)OC1=O)CC(C)C (stereo unspecified) |  | 3.25 | 103 |
| CC(C)CC(C/C=C1\CC(CO)(COC(=O)C(C)(C)C)OC1=S)CC(C)C (stereo unspecified) | 3.13 | 23.7 | 173 |
